{"source": "paper PMC12010439", "about": "(Cell, 2024)", "key": {"[1]": {"system": "T cells of HLA-A*02 healthy donors", "assay": "IFN-γ ELISpot assay", "type": "cell-based, human"}, "UCEC tumors": {"system": "UCEC tumors", "settings": "cited from earlier work"}, "[2]": {"system": "eight cell lines representing different cancer types", "assay": "Drug response viability assay", "type": "cell-based", "settings": "48 h"}, "[3]": {"system": "HT29 colon cancer cell line xenografts", "assay": "HT29 colon cancer cell line xenograft treated with alvespimycin", "type": "in vivo, BALB/c nude mice", "settings": "alvespimycin 50 mg/kg intraperitoneally daily, N = 9", "summary_of_the_method": "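Female BALB/c nude mice, 4–6 weeks old, received 5×10^6 HT29 cells in 100 μL PBS subcutaneously in the dorsal flank. On day 0 they were randomised to vehicle (2% DMSO in PBS) or test compound at 50 mg/kg i.p. daily, N = 9 per group, and sacrificed 7 days later. Tumours were measured by caliper every 1–3 days; volume = (width)2 × length × 0.52; mean ± sd.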"}, "[4]": {"settings": "CD8+ T cell cultures of donor US1 with HLA-A*02:11, peptide 12.5 μg/mL, about 16 hrs (BCM)"}, "[5]": {"settings": "donor CN1 with HLA-A*02:01, peptide 10 μg/mL, 20h co-culture (Fudan)"}}, "note": "pIC50: −log10 of the molar value."}
{"compound": "MMGLYDGMEHL [PEP17]", "values": [{"measurement": "T cell reactivity, IFN-γ ELISpot", "setting": "[1]; [4]", "result": "strong reactivity"}]}
{"compound": "FSYAWPFYNPV [PEP28]", "values": [{"measurement": "T cell reactivity, IFN-γ ELISpot", "setting": "[1]; [5]", "result": "strong reactivity"}]}
{"compound": "CILESLFRAV [PEP4]", "values": [{"measurement": "T cell reactivity, IFN-γ ELISpot", "setting": "[1]; [4]", "result": "strong reactivity"}]}
{"compound": "YLVERQLQEI [PEP40]", "values": [{"measurement": "T cell reactivity, IFN-γ ELISpot", "setting": "[1]; [5]", "result": "strong reactivity"}]}
{"compound": "COc1cccc2c1C(=O)c1c(O)c3c(c(O)c1C2=O)C[C@@](O)(C(=O)CO)C[C@@H]3O[C@H]1C[C@H](N)[C@H](O)[C@H](C)O1", "note": "[doxorubicin]", "values": [{"measurement": "overall response rate", "setting": "UCEC tumors; unselected UCEC patients", "result": 16, "unit": "%"}]}
{"compound": "C=CCNC1=C2C[C@@H](C)C[C@H](OC)[C@H](O)[C@@H](C)/C=C(\\C)[C@H](OC(N)=O)[C@@H](OC)/C=C\\C=C(/C)C(=O)NC(=CC1=O)C2=O", "note": "[tanespimycin]", "values": [{"measurement": "pIC50", "setting": "[2]", "result": "> 6.00"}]}
{"compound": "CO[C@H]1/C=C\\C=C(/C)C(=O)NC2=CC(=O)C(NCCN(C)C)=C(C[C@@H](C)C[C@H](OC)[C@H](O)[C@@H](C)/C=C(\\C)[C@@H]1OC(N)=O)C2=O", "note": "[alvespimycin]", "values": [{"measurement": "pIC50", "setting": "[2]", "result": "> 6.00"}, {"measurement": "tumor regression", "setting": "[3]", "result": "began to induce tumor regression after seven days of treatment"}]}
{"compound": "O=C1c2c(O)ccc(O)c2C(=O)c2c(NCCNCCO)ccc(NCCNCCO)c21", "note": "[mitoxantrone]", "values": [{"measurement": "clinical activity", "setting": "UCEC tumors; UCEC tumors among unselected patients", "result": "lack clinical activity"}]}
